This passage reports Ki results from ChEMBL document CHEMBL1145212, “Fluorinated diaryl sulfides as serotonin transporter ligands: synthesis, structure-activity relationship study, and in vivo evaluation of fluorine-18-labeled compounds as PET imaging agents” (J Med Chem, 2005).

Format in all cases: cell-based
In test [1] the target is Sodium-dependent dopamine transporter (Homo sapiens, UniProt Q01959). The test is described as follows: In vitro displacement of [3H]GBR-12935 from human dopamine transporter expressed in HEK293 cells. The essentials:
(§1)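 Competitive binding using cloned human transporters expressed in HEK-293 cells. NET was labelled with [³H]nisoxetine and DAT with [³H]GBR12935, following a previously published procedure.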

The target of test [2] is Sodium-dependent serotonin transporter (Homo sapiens, UniProt P31645). The test is described as follows: In vitro displacement of [3H]paroxetine from human serotonin transporter expressed in HEK293 cells.
For test [3], the target named is Sodium-dependent noradrenaline transporter (Homo sapiens, UniProt P23975). Description: In vitro displacement of [3H]nisoxetine from human norepinephrine transporter expressed in HEK293 cells. The essentials:
as §1

Chain of Sodium-dependent serotonin transporter (P31645 whole entry): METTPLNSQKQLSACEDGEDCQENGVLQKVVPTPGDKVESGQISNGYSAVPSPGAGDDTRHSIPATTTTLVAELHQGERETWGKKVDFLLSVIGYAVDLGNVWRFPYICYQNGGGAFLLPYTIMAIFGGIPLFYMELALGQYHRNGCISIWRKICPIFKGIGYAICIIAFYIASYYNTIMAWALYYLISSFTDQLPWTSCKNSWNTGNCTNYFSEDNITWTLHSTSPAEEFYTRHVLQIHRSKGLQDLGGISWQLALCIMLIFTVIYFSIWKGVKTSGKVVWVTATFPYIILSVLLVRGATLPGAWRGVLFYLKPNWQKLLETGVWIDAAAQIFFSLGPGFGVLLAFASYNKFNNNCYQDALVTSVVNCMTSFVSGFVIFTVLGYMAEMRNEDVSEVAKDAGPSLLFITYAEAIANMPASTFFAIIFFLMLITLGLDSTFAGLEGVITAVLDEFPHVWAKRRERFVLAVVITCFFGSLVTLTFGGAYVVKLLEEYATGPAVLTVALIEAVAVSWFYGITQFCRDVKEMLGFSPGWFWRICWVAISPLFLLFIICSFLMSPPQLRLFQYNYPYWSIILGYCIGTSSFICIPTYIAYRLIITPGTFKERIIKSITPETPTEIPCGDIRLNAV
Chain of Sodium-dependent dopamine transporter (Q01959 whole entry): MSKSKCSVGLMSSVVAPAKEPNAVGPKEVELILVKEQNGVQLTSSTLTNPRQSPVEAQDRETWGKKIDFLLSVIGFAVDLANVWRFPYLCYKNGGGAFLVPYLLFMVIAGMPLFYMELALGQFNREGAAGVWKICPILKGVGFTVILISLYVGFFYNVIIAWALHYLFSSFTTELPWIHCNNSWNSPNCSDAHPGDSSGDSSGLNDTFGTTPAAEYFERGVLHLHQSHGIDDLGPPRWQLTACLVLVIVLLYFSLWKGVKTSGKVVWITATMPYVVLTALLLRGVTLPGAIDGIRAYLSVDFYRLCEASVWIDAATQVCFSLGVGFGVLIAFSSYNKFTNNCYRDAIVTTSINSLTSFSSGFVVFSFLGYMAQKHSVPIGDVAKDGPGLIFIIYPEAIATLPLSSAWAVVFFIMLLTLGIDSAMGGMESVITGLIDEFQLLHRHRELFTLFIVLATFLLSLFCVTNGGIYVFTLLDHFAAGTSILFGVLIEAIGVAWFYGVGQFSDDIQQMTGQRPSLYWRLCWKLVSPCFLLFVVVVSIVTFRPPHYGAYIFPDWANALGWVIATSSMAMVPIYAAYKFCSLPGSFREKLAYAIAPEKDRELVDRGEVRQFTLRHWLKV
Chain of Sodium-dependent noradrenaline transporter (P23975 whole entry): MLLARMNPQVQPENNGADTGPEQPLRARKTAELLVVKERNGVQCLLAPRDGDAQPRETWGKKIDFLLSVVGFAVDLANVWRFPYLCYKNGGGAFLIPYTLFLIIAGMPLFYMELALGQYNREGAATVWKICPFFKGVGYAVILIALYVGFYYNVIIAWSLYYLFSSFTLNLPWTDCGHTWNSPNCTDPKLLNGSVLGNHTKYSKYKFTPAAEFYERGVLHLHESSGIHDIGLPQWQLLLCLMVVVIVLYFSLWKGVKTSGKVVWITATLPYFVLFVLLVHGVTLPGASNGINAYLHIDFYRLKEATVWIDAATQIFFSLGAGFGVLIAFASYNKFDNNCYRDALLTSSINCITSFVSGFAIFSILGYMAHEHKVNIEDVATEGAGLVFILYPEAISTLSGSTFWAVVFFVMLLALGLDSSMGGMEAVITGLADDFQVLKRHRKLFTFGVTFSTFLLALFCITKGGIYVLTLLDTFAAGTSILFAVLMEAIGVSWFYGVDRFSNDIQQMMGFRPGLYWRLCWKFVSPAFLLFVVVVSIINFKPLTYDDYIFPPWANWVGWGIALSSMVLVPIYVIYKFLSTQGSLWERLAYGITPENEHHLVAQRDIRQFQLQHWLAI

Turning to `Cc1cc(N)c(Sc2ccccc2CN(C)C)cc1F`, the results for the Ki in test [1], in test [2] and in test [3] were more than 10 µM, 0.179 µM and 7.04 µM, respectively.
